This passage reports EC50 and IC50 results from ChEMBL document CHEMBL1140408 (J Med Chem, 2005).

Some results are limits rather than exact numbers.

The first assay deals with T1, Transient receptor potential cation channel subfamily V member 1 (Homo sapiens, UniProt Q8NER1). The experiment in a line: Concentration required to antagonized capsaicin-induced calcium uptake at the transient receptor potential cation channel (subfamily V member 1) expressed in chinese hamster ovary cells. The class given is cell-based, CHO.
T1 sequence (Q8NER1 whole entry): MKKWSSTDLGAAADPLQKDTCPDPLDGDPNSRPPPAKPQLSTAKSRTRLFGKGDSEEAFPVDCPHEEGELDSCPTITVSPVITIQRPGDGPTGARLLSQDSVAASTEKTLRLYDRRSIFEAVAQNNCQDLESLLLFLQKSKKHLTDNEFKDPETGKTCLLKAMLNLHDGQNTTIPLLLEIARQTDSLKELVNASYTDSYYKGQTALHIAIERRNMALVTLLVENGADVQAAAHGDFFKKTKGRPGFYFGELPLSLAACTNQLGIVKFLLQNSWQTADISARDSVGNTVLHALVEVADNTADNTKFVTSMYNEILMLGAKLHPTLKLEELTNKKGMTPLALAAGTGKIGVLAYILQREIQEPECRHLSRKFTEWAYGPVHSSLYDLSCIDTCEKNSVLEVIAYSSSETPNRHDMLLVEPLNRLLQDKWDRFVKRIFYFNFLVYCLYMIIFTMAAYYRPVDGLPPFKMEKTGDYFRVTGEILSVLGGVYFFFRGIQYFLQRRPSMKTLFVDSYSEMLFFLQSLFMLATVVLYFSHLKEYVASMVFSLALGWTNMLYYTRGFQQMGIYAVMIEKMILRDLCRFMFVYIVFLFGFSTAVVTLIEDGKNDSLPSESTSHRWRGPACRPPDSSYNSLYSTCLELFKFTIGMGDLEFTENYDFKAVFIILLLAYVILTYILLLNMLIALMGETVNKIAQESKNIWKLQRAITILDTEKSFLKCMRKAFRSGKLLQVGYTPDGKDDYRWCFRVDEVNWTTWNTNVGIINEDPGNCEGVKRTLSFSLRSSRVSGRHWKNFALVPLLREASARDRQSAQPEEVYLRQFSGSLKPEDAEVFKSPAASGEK
A word on the EC50: it is the concentration that produces a half-maximal response. As for `CC(C)(C)c1ccc(CNC(=S)NCc2ccc(NS(C)(=O)=O)c(F)c2)cc1`, the EC50 was 8 nM.

The target in the next assay is T2, Transient receptor potential cation channel subfamily V member 1 (Rattus norvegicus, UniProt O35433). Nature of the assay: Inhibitory effect on capsaicin (0.5 uM)-induced calcium uptake in rat DRG neurons upon incubation at RT for 10 minutes; NE=Not effective. In short, it runs like this: (§1)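 Neonatal Sprague–Dawley rat DRG neurons, dissociated with collagenase/trypsin and cultured 3 days with 200 ng/mL NGF (cytosine arabinoside for the first 2 days), were washed in Ca/Mg-free HBSS with 10 mM HEPES at pH 7.4. They were then given 45Ca2+ (10 µCi/mL), 0.5 µM capsaicin and compound for 10 min at room temperature, SDS-lysed and scintillation-counted.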
T2 sequence (O35433 whole entry): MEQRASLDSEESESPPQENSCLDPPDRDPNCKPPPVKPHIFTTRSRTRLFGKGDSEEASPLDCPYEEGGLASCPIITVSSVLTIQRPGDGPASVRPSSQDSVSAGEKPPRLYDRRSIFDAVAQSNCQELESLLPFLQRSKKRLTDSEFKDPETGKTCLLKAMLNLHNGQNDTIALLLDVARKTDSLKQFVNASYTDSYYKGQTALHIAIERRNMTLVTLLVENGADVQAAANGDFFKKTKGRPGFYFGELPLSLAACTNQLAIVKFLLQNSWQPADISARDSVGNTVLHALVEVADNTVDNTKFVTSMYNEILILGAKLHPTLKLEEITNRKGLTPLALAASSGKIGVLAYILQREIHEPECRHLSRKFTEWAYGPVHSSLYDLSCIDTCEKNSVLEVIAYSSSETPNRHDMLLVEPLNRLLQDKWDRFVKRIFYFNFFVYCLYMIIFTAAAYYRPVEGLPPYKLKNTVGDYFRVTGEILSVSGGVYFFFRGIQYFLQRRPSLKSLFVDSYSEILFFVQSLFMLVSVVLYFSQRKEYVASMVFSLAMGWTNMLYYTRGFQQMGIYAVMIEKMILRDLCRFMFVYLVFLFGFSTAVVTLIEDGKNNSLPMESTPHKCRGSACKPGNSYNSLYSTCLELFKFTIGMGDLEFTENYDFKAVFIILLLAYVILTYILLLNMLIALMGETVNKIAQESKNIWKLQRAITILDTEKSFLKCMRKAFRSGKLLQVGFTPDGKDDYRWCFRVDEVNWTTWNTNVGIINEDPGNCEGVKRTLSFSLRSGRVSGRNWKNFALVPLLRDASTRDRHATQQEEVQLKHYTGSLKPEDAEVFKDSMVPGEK
In general, IC50 refers to the concentration needed to halve the response being measured. Regarding `CC(C)(C)c1ccccc1C/N=C(\S)NCc1ccc(NS(C)(=O)=O)c(F)c1`, the IC50 result is “Not Active”.
The same measure, in the same setting: to `CC(C)(C)c1ccc(C/N=C(\S)NCc2ccc(N)c(F)c2)cc1` belongs “Not Active”.
In the case of `COC(=O)Nc1ccc(C/N=C(\S)NCc2ccc(C(C)(C)C)cc2)cc1F`, the IC50 entry was “Not Active”.

A further assay concerns the target T1, Transient receptor potential cation channel subfamily V member 1. Nature of the assay: Concentration required to inhibit [3H]RTX radioligand binding towards transient receptor potential cation channel (subfamily V, member 1) expressed in chinese hamster ovary cells. In kind it is cell-based, CHO.
For the molecule `CC(C)(C)c1ccc(CNC(=S)NCc2ccc(NS(C)(=O)=O)c(F)c2)cc1`, the IC50 is 54 nM.

A further assay deals with T2, Transient receptor potential cation channel subfamily V member 1. Nature of the assay: Inhibitory effect on capsaicin (0.5 uM)-induced calcium uptake in rat DRG neurons upon incubation at RT for 10 minutes. In short, it runs like this: as §1
Turning to `CC(C)(C)c1ccc(CNC(=S)NCc2ccc(NS(C)(=O)=O)c([N+](=O)[O-])c2)cc1`, the IC50 was found to be 71 nM.
Same read-out and setting: to `CC(C)(C)c1ccc(C/N=C(\S)NCc2ccc(NS(C)(=O)=O)c(C#N)c2)cc1` belongs 5900 nM; to `CC(C)(C)c1ccc(CCNC(=S)NCc2ccc(NS(C)(=O)=O)c(F)c2)cc1`, 370 nM.
Still for that read-out and setting: to `CS(=O)(=O)Nc1ccc(CN=C(S)NCc2cccc3ccccc23)cc1F` belongs 2600 nM; to `CCOC(=O)CNc1ccc(CNC(=S)NCc2ccc(C(C)(C)C)cc2)cc1F`, above 30000 nM; to `CC(C)(C)c1ccc(CNC(=S)NCc2ccc3nc[nH]c3c2)cc1`, 790 nM.
On the same count and under the same terms, with `CC(C)(C)c1ccc(C/N=C(\S)NCc2ccc(NS(C)(=O)=O)c(Br)c2)cc1` the figure was 80 nM.
Consider `CC(C)(C)c1cc(CNC(=S)NCc2ccc(NS(C)(=O)=O)c(F)c2)cc(C(C)(C)C)c1`, for which the IC50 came out at 200 nM.
Still for that read-out and setting: with `CS(=O)(=O)Nc1ccc(C/N=C(\S)NCc2ccc(Br)cc2)cc1F` the figure was 570 nM; with `CC(C)(C)c1ccc(CNC(=S)NCc2ccc(NS(C)(=O)=O)c(I)c2)cc1`, 41 nM; with `Cc1ccc(C/N=C(\S)NCc2ccc(NS(C)(=O)=O)c(F)c2)cc1`, 1500 nM.
The same measure, in the same setting: to `CC(C)(C)c1ccc(C/N=C(\S)NCc2ccc(NS(C)(=O)=O)c(C(=O)NO)c2)cc1` belongs above 30000 nM; to `CCOC(=O)N/C(=N\Cc1ccc(NS(C)(=O)=O)c(F)c1)NCc1ccc(C(C)(C)C)cc1`, 6200 nM; to `CCc1ccc(C/N=C(\S)NCc2ccc(NS(C)(=O)=O)c(F)c2)cc1`, 1100 nM.
Same read-out and setting: with `CS(=O)(=O)Nc1ccc(C/N=C(\S)NCc2ccc(I)cc2)cc1F` the figure was 630 nM.
For the molecule `CONC(=O)c1cc(C/N=C(\S)NCc2ccc(C(C)(C)C)cc2)ccc1NS(C)(=O)=O`, the IC50 was above 30000 nM.
Same read-out and setting: with `CS(=O)(=O)Nc1ccc(C/N=C(\S)NC(c2ccccc2)c2ccccc2)cc1F` the figure was 2500 nM; with `CS(=O)(=O)Nc1ccc(C/N=C(\S)Nc2c3ccccc3cc3ccccc23)cc1F`, 1100 nM.
Still for that read-out and setting: with `CC(C)(C)c1ccc(CNC(=S)NCc2ccc(NC(=O)C(F)(F)F)c(F)c2)cc1` the figure was above 30000 nM; with `CC(C)(C)NC(=S)NCc1ccc(NS(C)(=O)=O)c(F)c1`, above 30000 nM.
Turning to `CC(C)(C)c1ccc(CNC(=S)NCc2ccc3nn[nH]c3c2)cc1`, the IC50 stood at 50 nM.
As for `CCCCc1ccc(CNC(=S)NCc2ccc(NS(C)(=O)=O)c(F)c2)cc1`, the IC50 was found to be 470 nM.
On the same count and under the same terms, to `CC(C)c1ccc(C/N=C(\S)NCc2ccc(NS(C)(=O)=O)c(F)c2)cc1` belongs 520 nM; to `CC(C)(C)c1ccc(N/C(S)=N/Cc2ccc(NS(C)(=O)=O)c(F)c2)cc1`, 1600 nM.
The same measure, in the same setting: with `COCC(=O)Nc1ccc(CNC(=S)NCc2ccc(C(C)(C)C)cc2)cc1F` the figure was 10900 nM; with `Cc1ccccc1C/N=C(\S)NCc1ccc(NS(C)(=O)=O)c(F)c1`, 670 nM; with `Cc1cccc(CNC(=S)NCc2ccc(NS(C)(=O)=O)c(F)c2)c1`, 1300 nM.
For the molecule `CC(C)(C)c1ccc(CNC(=S)NCc2ccc3[nH]ccc3c2)cc1`, the concentration for half-maximal inhibition (IC50) was determined as 1800 nM.
As to `CC(C)(C)c1ccc(C/N=C(\NC#N)NCc2ccc(NS(C)(=O)=O)c(F)c2)cc1`, the IC50 was 730 nM.
The same measure, in the same setting: with `CCOC(=O)Nc1ccc(C/N=C(\S)NCc2ccc(C(C)(C)C)cc2)cc1F` the figure was above 30000 nM.
Still for that read-out and setting: to `CC(C)OC(=O)c1cc(C/N=C(\S)NCc2ccc(C(C)(C)C)cc2)ccc1NS(C)(=O)=O` belongs above 30000 nM; to `CS(=O)(=O)Nc1ccc(CNC(=S)NCc2ccc(-c3ccccc3)cc2)cc1F`, above 30000 nM.
The same measure, in the same setting: to `COC(=O)CNc1ccc(CNC(=S)NCc2ccc(C(C)(C)C)cc2)cc1F` belongs 3600 nM; to `CCCc1ccc(CNC(=S)NCc2ccc(NS(C)(=O)=O)c(F)c2)cc1`, 460 nM; to `CC(C)(C)c1ccc(CCC/N=C(\S)NCc2ccc(NS(C)(=O)=O)c(F)c2)cc1`, 2000 nM.
As to `CC(C)(C)c1ccc(C(C)(C)/N=C(\S)NCc2ccc(NS(C)(=O)=O)c(F)c2)cc1`, the IC50 was above 30000 nM.

A further assay shares this target. Nature of the assay: Inhibitory effect on capsaicin (0.5 uM)-induced calcium uptake in rat DRG neurons upon incubation at RT for 10 minutes; NE = Not effective. The gist of the method: as §1
`CC(C)(C)c1ccc(C/N=C(\S)NCc2ccc(NCC(=O)O)c(F)c2)cc1`: the 50% inhibitory concentration (IC50) result was “Not Active”.
The same measure, in the same setting: to `CC(C)(C)c1ccc(C/N=C(\S)NCc2ccc3c(c2)OCO3)cc1` belongs “Not Active”.
